The values below come from ChEMBL document CHEMBL5712085, “Inhibition of SMYD2 Sensitized Cisplatin to Resistant Cells in NSCLC Through Activating p53 Pathway” (2019).

Each structure is given as a SMILES string. Calls of active or inactive are those of the source. The calls are words filed in the database; no cut-off is given here.

In assay [1] the test system is A549. The assay is described as follows: Cytotoxicity against human A549 cells assessed as inhibition of cell growth measured after 48 hrs by MTT assay. Format: functional, cell-based. The conditions noted are these: Lung. In outline:
(§1)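 Cells were grown in RPMI-1640 with 10% FBS, seeded at 1 × 10^5 cells/ml, left overnight and treated with a range of concentrations for 48 h. MTT (2.5 mg/ml in PBS) was added for 4 h at 37°C. Plates were centrifuged, the medium removed and the formazan dissolved in DMSO. OD was read at 570 nm.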
A general note: Tetrazolium assays rely on reduction of a dye to a coloured formazan, in cell work by metabolically active cells.

Assay [2] concerns NCI-H460. The assay is described as follows: Cytotoxicity against human NCI-H460 cells assessed as inhibition of cell growth measured after 48 hrs by MTT assay. Format: functional, cell-based. Conditions: Lung. The method in brief:
as §1

Assay [3] concerns NCI-H460. The assay is described as follows: Antitumor activity against human CDDP-resistant NCI-H460 cells xenografted in Balb/c mouse assessed as slight decrease in tumor growth at 40 mg/kg/day i.p. Format: functional, organism-based. Conditions: Lung, route ip. The method in brief:
(§2)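 Male BALB/c mice aged 7–8 weeks received NCI-H460/CDDP cells (5 × 10^6 in 100 μl PBS) subcutaneously into the right flank. At a mean tumor volume of 100 mm3, mice were randomized (n = 6 per group) to saline, inhibitor 40 mg/kg once daily i.p., CDDP 4.0 mg/kg every 3 days i.p., or the combination. Tumor growth was followed for 2 weeks.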
A general note: A xenograft is tissue or cells of one species grown in another, often human tumour cells in immunodeficient mice.

Assay [4] has as its system NCI-H460. The assay is described as follows: Antitumor activity against human CDDP-resistant NCI-H460 cells xenografted in Balb/c mouse assessed as inhibition of tumor growth at 40 mg/kg/day i.p in presence of cisplatin. Format: functional, organism-based. Conditions: Lung, route ip. The method in brief:
as §2

The test system of assay [5] is Mus musculus. Nature of the assay: Downregulation of p53K370me protein expression in Balb/c mouse tumor xenografted with CDDP-resistant NCI-H460 cells at 40 mg/kg/day ip by Western blot analysis. It is filed as functional, organism-based. In outline:
(§3)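 Excised tumors came from NCI-H460/CDDP flank xenografts in male BALB/c mice (saline, inhibitor 40 mg/kg daily i.p., CDDP 4.0 mg/kg every 3 days i.p., or the combination; 2 weeks). They were stored at −80°C. Protein extracts were run on 10–15% SDS-PAGE, transferred to PVDF, probed with primary and HRP secondary antibodies, detected by ECL and normalized to β-actin.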
In general terms: Immunoblotting shows a protein as a band on a membrane.

The test system of assay [6] is Mus musculus. Nature of the assay: Downregulation of p53K370me protein expression in Balb/c mouse tumor xenografted with CDDP-resistant NCI-H460 cells at 40 mg/kg/day ip by Western blot analysis in presence of cisplatin. Format: functional, organism-based. In outline: as §3
The subject of assay [7] is A549. The assay is described as follows: Potentiation of Taxol-induced cytotoxicity in human A549 cells assessed as cell viability at 2 uM measured after 48 hrs by MTT assay. It is filed as functional, cell-based. The conditions noted are these: Lung.
The test system of assay [8] is A549. Nature of the assay: Potentiation of VCR-induced cytotoxicity in human A549 cells assessed as cell viability at 2 uM measured after 48 hrs by MTT assay. It is filed as functional, cell-based. The conditions noted are these: Lung.
Assay [9] has as its system NCI-H460. The assay is described as follows: Potentiation of Taxol-induced cytotoxicity in human NCI-H460 cells assessed as cell viability at 2 uM measured after 48 hrs by MTT assay. It is filed as functional, cell-based. The conditions noted are these: Lung.
Assay [10] has as its system NCI-H460. The assay is described as follows: Potentiation of VCR-induced cytotoxicity in human NCI-H460 cells assessed as cell viability at 2 uM measured after 48 hrs by MTT assay. Format: functional, cell-based. Conditions: Lung.
The test system of assay [11] is NCI-H460. The assay is described as follows: Potentiation of CDDP-induced apoptosis in human CDDP-resistant NCI-H460 cells assessed as viable cells at 2 uM measured after 48 hrs by annexin-V/PI staining based flow cytometry. Format: functional. The conditions noted are these: NCI-H460, Lung, read-out: Activity.
The test system of assay [12] is NCI-H460. The assay is described as follows: Potentiation of CDDP-induced apoptosis in human CDDP-resistant NCI-H460 cells assessed as early apoptotic cells at 2 uM measured after 48 hrs by annexin-V/PI staining based flow cytometry. Format: functional, Lung.
In assay [13] the test system is NCI-H460. The assay is described as follows: Potentiation of CDDP-induced apoptosis in human CDDP-resistant NCI-H460 cells assessed as late apoptotic cells at 2 uM measured after 48 hrs by annexin-V/PI staining based flow cytometry. Format: functional, Lung.
Assay [14] concerns NCI-H460. Nature of the assay: Potentiation of CDDP-induced apoptosis in human CDDP-resistant NCI-H460 cells assessed as necrotic cells at 2 uM measured after 48 hrs by annexin-V/PI staining based flow cytometry. Format: functional, Lung.
The subject of assay [15] is NCI-H460. Nature of the assay: Potentiation of CDDP-induced apoptosis in human NCI-H460 cells assessed as viable cells at 2 uM measured after 48 hrs by annexin-V/PI staining based flow cytometry. Conditions: NCI-H460, Lung, read-out: Activity. Format: functional.
Assay [16] has as its system NCI-H460. Nature of the assay: Potentiation of CDDP-induced apoptosis in human NCI-H460 cells assessed as early apoptotic cells at 2 uM measured after 48 hrs by annexin-V/PI staining based flow cytometry. Format: functional, Lung.
Assay [17] relates to NCI-H460. The assay is described as follows: Potentiation of CDDP-induced apoptosis in human NCI-H460 cells assessed as late apoptotic cells at 2 uM measured after 48 hrs by annexin-V/PI staining based flow cytometry. Format: functional, Lung.
Assay [18] has as its system NCI-H460. The assay is described as follows: Potentiation of CDDP-induced apoptosis in human NCI-H460 cells assessed as necrotic cells at 2 uM measured after 48 hrs by annexin-V/PI staining based flow cytometry. Format: functional, Lung.
Assay [19] relates to NCI-H460. The assay is described as follows: Induction of apoptosis in human NCI-H460 cells assessed as viable cells at 10 uM after 48 hrs by annexin-V/PI staining based flow cytometry (reference value: 98.42%). It is filed as functional. Conditions: NCI-H460, Lung, read-out: Activity.
The subject of assay [20] is NCI-H460. The assay is described as follows: Induction of apoptosis in human NCI-H460 cells assessed as early apoptotic cells at 10 uM after 48 hrs by annexin-V/PI staining based flow cytometry (reference value: 0.02%). Format: functional, Lung.
The test system of assay [21] is NCI-H460. Nature of the assay: Induction of apoptosis in human NCI-H460 cells assessed as late apoptotic cells at 10 uM after 48 hrs by annexin-V/PI staining based flow cytometry (reference value: 0.02%). It is filed as functional, Lung.
In assay [22] the test system is NCI-H460. Nature of the assay: Induction of apoptosis in human NCI-H460 cells assessed as necrotic cells at 10 uM after 48 hrs by annexin-V/PI staining based flow cytometry (reference value: 1.53%). Format: functional, Lung.
The test system of assay [23] is NCI-H460. The assay is described as follows: Induction of apoptosis in human CDDP-resistant NCI-H460 cells assessed as viable cells at 10 uM after 48 hrs by annexin-V/PI staining based flow cytometry (reference value: 95.44%). Format: functional. The conditions noted are these: NCI-H460, Lung, read-out: Activity.
Assay [24] deals with NCI-H460. The assay is described as follows: Induction of apoptosis in human CDDP-resistant NCI-H460 cells assessed as early apoptotic cells at 10 uM after 48 hrs by annexin-V/PI staining based flow cytometry (reference value: 0.03%). It is filed as functional, Lung.
Assay [25] deals with NCI-H460. The assay is described as follows: Induction of apoptosis in human CDDP-resistant NCI-H460 cells assessed as late apoptotic cells at 10 uM after 48 hrs by annexin-V/PI staining based flow cytometry (reference value: 0.03%). Format: functional, Lung.
In assay [26] the test system is NCI-H460. Nature of the assay: Induction of apoptosis in human CDDP-resistant NCI-H460 cells assessed as necrotic cells at 10 uM after 48 hrs by annexin-V/PI staining based flow cytometry (reference value: 0.03%). It is filed as functional, Lung.

In the case of `CCC1=C[C@@H]2CN(C1)Cc1c([nH]c3ccccc13)[C@@](C(=O)OC)(c1cc3c(cc1OC)N(C)[C@H]1[C@@](O)(C(=O)OC)[C@H](OC(C)=O)[C@]4(CC)C=CCN5CC[C@]31[C@@H]54)C2`, the Activity result in assay [1] and in assay [2] was “Dose-Dependent Effect” in each case.

Consider `O=C1COc2c(CCNCCN(C(=O)CCNCCc3ccc(Cl)c(Cl)c3)C3CCCCC3)ccc(O)c2N1`, for which the result in [3] and in assay [4] was Active. In addition, the inhibition entry in assay [5] and in assay [6] was “Active” each time.

Turning to `CC(=O)O[C@H]1C(=O)[C@@]2(C)[C@H]([C@H](OC(=O)c3ccccc3)[C@]3(O)C[C@H](OC(=O)[C@H](O)[C@@H](NC(=O)c4ccccc4)c4ccccc4)C(C)=C1C3(C)C)[C@]1(OC(C)=O)CO[C@@H]1C[C@@H]2O`, the Activity result in assay [1] and in assay [2] was “Dose-Dependent Effect” in each case.

In the case of `CCN(C(=O)CO)[C@H]1CN(/C(=N\C#N)Nc2cccc(OC(F)F)c2)N=C1c1ccc(Cl)c(Cl)c1`, the outcome in assay [7], in [8], in assay [9] and in assay [10] was inactive. For the same compound, the viability at 2 µM stood at 8.94% in assay [11] and 0.5% in assay [15]. In addition, the Activity in assay [12] turned out to be 5.21%; in assay [13] it was 66.1%; in assay [14], 19.75%; in assay [16] it was 14.7%; in assay [17], 84.74%; in [18] it was 0.04%. The Activity in [20] was 0.03%; in [21], 0.26%; in assay [22], 2.08%; in [24], 1.53%; in assay [25] it was 7.55%; in assay [26], 4.72%. Besides, the results for the viability at 10 µM in [19] and in assay [23] were 97.6% and 85.2%, respectively.

On to `CC[C@]1(O)C[C@H]2CN(CCc3c([nH]c4ccccc34)[C@@](C(=O)OC)(c3cc4c(cc3OC)N(C=O)[C@H]3[C@@](O)(C(=O)OC)[C@H](OC(C)=O)[C@]5(CC)C=CCN6CC[C@]43[C@@H]65)C2)C1`, for which the Activity result in assay [1] and in assay [2] was “Dose-Dependent Effect” each time.
